High-throughput results: PubChem, Johns Hopkins Ion Channel Center
TRPC6 activator = mouse TRPC6 channel activators, primary screen, cell-based, HEK293, membrane potential dye. Short transient receptor potential channel 6 (Mus musculus), Q61143. 310,000 tested, 0.13% active. HEK293-TRPC6 membrane potential dye fluorescence; hits give high values. B-score at 10 µM;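 active = B-score of the integrated fluorescence ratio above library mean plus 3 SD, and starting fluorescence ratio within library mean plus 5 SD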;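 note: higher score means more depolarization so channel activation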
TRPC4 block = inhibitors of mouse TRPC4 channel, primary screen, Fluo4 calcium, HEK293 TRPC4beta/mu-opioid cells | DAMGO-evoked Fluo4 calcium flux; hits give low values | Short transient receptor potential channel 4 (Mus musculus), Q9QUQ5 | B-score at 10 µM | 300,000 tested, 0.39% active;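 active = B-score over 3 SD under the library average, no early fluorescence shift, positive overall ratio signal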
Target sequence (Q9QUQ5 whole entry, looked up): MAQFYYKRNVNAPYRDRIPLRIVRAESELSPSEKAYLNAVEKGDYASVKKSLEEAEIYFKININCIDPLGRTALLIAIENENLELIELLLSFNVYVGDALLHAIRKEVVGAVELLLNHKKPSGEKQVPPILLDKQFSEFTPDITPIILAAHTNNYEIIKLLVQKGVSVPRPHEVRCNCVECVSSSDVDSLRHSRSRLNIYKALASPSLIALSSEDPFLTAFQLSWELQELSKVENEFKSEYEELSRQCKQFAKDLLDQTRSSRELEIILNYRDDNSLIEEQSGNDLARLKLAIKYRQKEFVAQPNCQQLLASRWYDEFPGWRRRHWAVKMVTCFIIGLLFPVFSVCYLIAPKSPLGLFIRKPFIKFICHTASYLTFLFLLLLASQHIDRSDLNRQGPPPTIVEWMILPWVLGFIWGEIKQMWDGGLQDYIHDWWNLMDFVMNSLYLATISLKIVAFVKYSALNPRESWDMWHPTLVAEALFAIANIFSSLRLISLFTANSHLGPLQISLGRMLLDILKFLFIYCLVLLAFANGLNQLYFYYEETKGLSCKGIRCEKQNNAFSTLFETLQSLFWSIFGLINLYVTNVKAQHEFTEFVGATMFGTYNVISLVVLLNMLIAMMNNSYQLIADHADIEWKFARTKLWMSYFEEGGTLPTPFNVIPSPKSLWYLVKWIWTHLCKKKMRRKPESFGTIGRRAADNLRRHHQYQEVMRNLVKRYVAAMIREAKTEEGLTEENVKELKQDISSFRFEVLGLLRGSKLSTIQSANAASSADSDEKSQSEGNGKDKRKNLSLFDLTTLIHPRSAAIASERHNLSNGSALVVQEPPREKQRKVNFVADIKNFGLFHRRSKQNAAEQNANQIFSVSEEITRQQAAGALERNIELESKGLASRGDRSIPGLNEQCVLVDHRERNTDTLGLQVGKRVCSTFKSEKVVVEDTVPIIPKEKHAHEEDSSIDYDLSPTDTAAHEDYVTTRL
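Material: HEK293 cells with stable TRPC4beta plus mu-opioid receptor expression; probe or stimulus: DAMGO in two steps, submaximal then maximal; technique: Fluo4 calcium fluorescence by kinetic imaging, 5 s 1 Hz baseline; measure: integrated fluorescence ratio relative to baseline, converted to per-well B score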
TRPC4 PAM = positive allosteric modulators of TRPC4, primary screen, cell-based, mouse TRPC4beta, HEK293 mu-opioid, Fluo-4 calcium; Short transient receptor potential channel 4 (Mus musculus), Q9QUQ5; DAMGO EC20, Fluo-4 Ca2+ flux; hits give high values; B-score at 10 µM; 310,000 tested, 0.42% active;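 active = B-score of calcium response area above 5 SD of library B-scores, with initial fluorescence ratio within 5 SD of library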;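 note: B-score of integrated fluorescence ratio over time as area under calcium response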
TRPC4 act = activators of mouse TRPC4 channel, primary screen, Fluo4 calcium, HEK293 TRPC4beta/mu-opioid cells; B-score at 10 µM; AID 2237, 2010; Short transient receptor potential channel 4 (Mus musculus), Q9QUQ5; 310,000 tested, 0.49% active; Fluo4 calcium fluorescence; hits give high values;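 active = B-score above 5 SD of library B-scores, and initial fluorescence ratio not above library mean plus 5 SD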;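 note: positive B-score marks a calcium rise read as TRPC4 activation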
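System: HEK293 cells stably co-expressing mouse TRPC4beta and mu-opioid receptor; Schedule: Fluo4 dye loading 45 min at room temperature, 110 s recording; Detection: Fluo4 fluorescence, kinetic; Evaluation: B-scored integrated calcium fluorescence ratio; Controls: buffer (low) and maximal DAMGO (high).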
TRPC6 inhibitor = mouse TRPC6 channel inhibitors, primary screen, cell-based, HEK293, membrane potential dye. Short transient receptor potential channel 6 (Mus musculus), Q61143. ACh-evoked depolarization; hits give low values. B-score at 10 µM. 310,000 tested, 1.1% active;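 active = B-score under library mean minus 3 SD, initial fluorescence not abnormally high, positive integrated signal ratio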;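 note: B-score derived from integrated fluorescence ratio over the kinetic read; more negative B-score means stronger inhibition of depolarization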
TRPC4 spec 2 = second check of whether TRPC6 inhibitors also affect mouse TRPC4 | shares compounds with TRPC6 inhibitor | HEK293 TRPC4/MOR, membrane potential dye fluorescence; channel activated by saturating DAMGO dose | inhibition, % at 10 µM | 920 tested, 42% active | AID 2776;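 active = compounds whose fluorescence signal differed from control wells by over 3 SD, either direction, in both duplicate plates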
TRPC4 spec = mouse TRPC4 modulation by TRPC6 hits, confirmation, selectivity assay for TRPC6 inhibitor project, cell-based, HEK293 TRPC4/mu-opioid, membrane potential dye | shares compounds with TRPC6 inhibitor | AID 2777, 2010 | activity change, negative = inhibition, % at 10 µM | 920 tested, 61% active | membrane potential fluorescence;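 active = rise or fall in signal beyond 3 SD of buffer-only wells in both replicate plates, either sign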;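 note: integrated kinetic ratio of fluorescence range over baseline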
HEK293 MPD ctr 2-1 = nonspecific membrane potential effects, parental HEK293, confirmation, counter-screen for TRPC6 inhibitor project, cell-based, second counter screen. AID 2779, 2010. parental HEK293 membrane potential dye fluorescence; maximal acetylcholine challenge after compound addition. signal change vs control, % at 10 µM. 920 tested, 31% active. shares compounds with TRPC6 inhibitor;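 active = membrane potential signal moving either way by over 3 SD of the maximum-effect control, in both duplicate plates, meaning non-specific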
HEK293 MPD ctr-1 = membrane potential modulation in parental HEK293, confirmation, counter-screen for TRPC6 inhibitor project, cell-based. parental HEK293 membrane potential dye fluorescence. AID 2780, 2010. 920 tested, 60% active. membrane potential signal change, % at 10 µM. shares compounds with TRPC6 inhibitor;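 active = membrane potential signal shifting up or down by more than 3 SD of buffer-only wells, on both duplicate plates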
HEK293 MPD ctr-2 = parental HEK293 membrane potential modulation, confirmation, counter-screen for TRPC6 modulator project, cell-based; shares compounds with TRPC6 inhibitor; membrane potential dye fluorescence; membrane potential signal change, % at 10 µM; 2,400 tested, 51% active;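 active = membrane potential signal moves up or down beyond 5 SD from buffer-only wells, on both duplicate plates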
HEK293 MPD ctr 2-2 = second counter-screen for TRPC6 modulators: effect in parental HEK293 cells; shares compounds with TRPC6 inhibitor; membrane potential dye fluorescence; after compound, maximal acetylcholine stimulation; inhibition, % at 10 µM; 2,400 tested, 14% active;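 active = membrane potential signal drops by more than 5 SD from the mean control signal, in both duplicate plates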;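 note: plate controls were acetylcholine ECmax control wells for no effect and buffer only wells for full effect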
TRPC4 ctr mod = TRPC4 modulation by TRPC6 hit compounds, confirmation, selectivity assay for TRPC6 modulator project, cell-based, HEK293 TRPC4/mu-opioid, membrane potential dye, mouse; membrane potential fluorescence; percent change from control (negative = decrease, positive = increase), % at 10 µM; shares compounds with TRPC6 inhibitor; AID 488927, 2010; 2,400 tested, 69% active;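 active = membrane potential signal moved up or down beyond 5 SD of buffer control wells, in both duplicate plates, actives on both sides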;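 note: plate controls were assay buffer wells for no effect and DAMGO maximal-effect wells for full effect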
TRPC4/MOR inh 2 = second selectivity test of TRPC6 modulators against mouse TRPC4 | inhibition, % at 10 µM | 2,400 tested, 55% active | shares compounds with TRPC6 inhibitor | HEK293 TRPC4/mu-opioid, membrane potential dye fluorescence; stimulated with maximal-effect DAMGO;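 active = drop in membrane potential signal beyond 5 SD of the control wells in both duplicate plates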;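 note: TRPC4 counter screen for TRPC6 hits run under conditions tuned for TRPC6 not TRPC4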
TRPC6 inh conf = mouse TRPC6 channel inhibitors, confirmation, HEK293 cells, membrane potential dye, duplicate | shares compounds with TRPC6 inhibitor | ACh-evoked depolarization | inhibition, % at 10 µM | 3,300 tested, 43% active | AID 488960, 2010;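 active = fluorescence ratio falls more than 5 SD below the full-stimulation control mean, in both duplicate runs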;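 note: integrated fluorescence ratio of peak minus minimum over baseline after agonist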
TRPC6 act confirm = mouse TRPC6 channel activators, confirmation, HEK293 cells, membrane potential dye, duplicate. activation, % at 10 µM. 2,800 tested, 11% active. shares compounds with TRPC6 inhibitor. HEK293-TRPC6 membrane potential dye fluorescence, FDSS;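 active = ratio signal rise beyond 5 SD above unstimulated control wells' mean, seen in both duplicate runs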;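 note: plate controls were buffer EC0 wells for no effect and acetylcholine ECmax response for full effect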
Starred values were filed as active, the others as inactive; i = inactive; x = not tested or not shown. Only some compounds are listed: those with a hit (about 2.3% of all), similar ones and a draw of the others.

SMILES	TRPC6 activator	TRPC4 block	TRPC4 PAM	TRPC4 act	TRPC6 inhibitor	HEK293 MPD ctr-2	HEK293 MPD ctr 2-2	TRPC4 ctr mod	TRPC4/MOR inh 2	TRPC6 inh conf	TRPC6 act confirm	others
CC(C)OCCCN1CN(S(=O)(=O)c2ccc(Cl)cc2)c2nc3ccccc3nc21	i	i	i	i	i	x	x	x	x	x	x
CCCc1cc(=O)oc2c(C)c(OCC(=O)NCCCn3ccnc3)ccc12	i	i	i	i	-5.8*	-136%*	i	-20%*	i	i	i
Cc1cc(C)n2nc[n+](C)c2n1	i	i	i	i	i	x	x	x	x	x	x
Clc1ccc(OCCN2CCOCC2)cc1Cl	i	i	i	i	i	x	x	x	x	x	x
CCN(CC)CCNc1nc(SC)nc2sc3c(c12)CCN(C)C3	i	i	i	i	i	x	x	x	x	x	x
COC(C#CCCN(C)C)(c1ccccc1)c1ccccc1	i	i	i	i	-6.5*	i	89%*	14%*	34%*	79%*	x
COc1ccc(Cn2c(=N)c(C(=O)NC3CCCCC3)cc3c(=O)n4ccccc4nc32)cc1	i	i	i	i	i	x	x	x	x	x	x
O=C1Nc2ccccc2/C1=N\c1sc2c(c1C(=O)Nc1ccccc1)CCCC2	i	i	i	i	i	x	x	x	x	x	x
C[n+]1ccc(/C=C/c2ccccc2O)c2ccccc21	i	i	i	i	-5.7*	-81%*	i	-16%*	i	42%*	i
CCCn1c(C)cc(=O)c2cc(NC(=O)c3cnccn3)ccc21	i	i	i	i	-12*	-300%*	86%*	-60%*	60%*	66%*	i
CCCCn1cnc2sc3c(c2c1=N)CCCC3	i	i	i	i	-7.1*	x	x	x	x	i	i	TRPC4 spec 2=62%*;TRPC4 spec=-17%*;HEK293 MPD ctr 2-1=i;HEK293 MPD ctr-1=-228%*
CN(C)C(CNC(=O)c1ccc(NC(=O)c2cccs2)cc1)c1ccccc1 (stereo unspecified)	i	i	i	i	i	x	x	x	x	x	x
COc1cc(-c2cc[n+](C)cc2)ccc1O	i	i	i	i	-6*	-329%*	i	-53%*	i	i	i
COc1cccc(C2c3c(C)nn(-c4ccc([N+](=O)[O-])cc4)c3N=C3C(=O)Nc4ccccc4N32)c1 (stereo unspecified)	i	i	i	i	-5.7*	i	i	i	54%*	i	i
CN1CCc2c(c3ccccc3n2Cc2ccccc2)C1	i	i	i	i	-5.4*	141%*	i	18%*	64%*	i	x
CCOC(=O)/C(C#N)=N/Nc1ccc(S(=O)(=O)Nc2cc(OC)nc(OC)n2)cc1	i	i	i	i	i	x	x	x	x	x	x
CN1CCN(/N=C/c2nc(-c3ccc(Cl)cc3)n3ccccc23)CC1	i	i	i	i	-5.3*	-164%*	i	-36%*	40%*	i	i
CCOc1cc(/C=C2\N=C(SCC)SC2=O)cc([N+](=O)[O-])c1OC(C)=O	i	i	i	i	i	x	x	x	x	x	x
CN(C)CCn1c(=O)n(C2CCCCC2)c(=O)c2c3c(sc21)CCCCC3	i	i	i	i	i	x	x	x	x	x	x
COc1ccc2occ(C(=O)c3coc4ccc(O)c(CN(C)C)c34)c2c1	i	i	i	i	-13*	-146%*	i	-34%*	84%*	67%*	i
Cc1cccn2c(=O)c3cc(C(=O)NC(C)C)c(=N)n(Cc4ccncc4)c3nc12	i	i	i	i	-7.6*	x	x	x	x	76%*	i	TRPC4 spec 2=72%*;TRPC4 spec=-19%*;HEK293 MPD ctr 2-1=-16%*;HEK293 MPD ctr-1=-304%*
CCC(=O)N1CCc2cc(OC)c(OC)cc2C1COc1ccc(C(=O)OC)cc1 (stereo unspecified)	i	i	i	i	i	x	x	x	x	x	x
